Activity calls are given as the source filed them. The calls are words filed in the database; no cut-off is given here.
Tests used:
MDA-MB-231 [1] = test: Cytotoxicity against human MDA-MB-231 cells assessed as reduction in cell viability incubated for 48 hrs by MTT assay; assay type: functional, cell-based; conditions: MDA-MB-231, 48 h
Outline: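 MTT assay in MDA-MB-231 cells grown in DMEM with 10% heat-inactivated FBS at 37 °C and 5% CO2. Cells were seeded at 8000 per well, left 24 h, then exposed for 48 h to 0–25 μM in DMEM with 2% FBS (final DMSO 0.1%). MTT (0.5 mg/mL) was added for 2 h, formazan was dissolved in DMSO and read at 570 nm. Runs were in triplicate and IC50 was derived from the curves.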

[2] = molecular target: Sodium-dependent dopamine transporter (Homo sapiens, UniProt Q01959); test: Inhibition of DAT (unknown origin)
Sequence of Sodium-dependent dopamine transporter (Q01959 whole entry): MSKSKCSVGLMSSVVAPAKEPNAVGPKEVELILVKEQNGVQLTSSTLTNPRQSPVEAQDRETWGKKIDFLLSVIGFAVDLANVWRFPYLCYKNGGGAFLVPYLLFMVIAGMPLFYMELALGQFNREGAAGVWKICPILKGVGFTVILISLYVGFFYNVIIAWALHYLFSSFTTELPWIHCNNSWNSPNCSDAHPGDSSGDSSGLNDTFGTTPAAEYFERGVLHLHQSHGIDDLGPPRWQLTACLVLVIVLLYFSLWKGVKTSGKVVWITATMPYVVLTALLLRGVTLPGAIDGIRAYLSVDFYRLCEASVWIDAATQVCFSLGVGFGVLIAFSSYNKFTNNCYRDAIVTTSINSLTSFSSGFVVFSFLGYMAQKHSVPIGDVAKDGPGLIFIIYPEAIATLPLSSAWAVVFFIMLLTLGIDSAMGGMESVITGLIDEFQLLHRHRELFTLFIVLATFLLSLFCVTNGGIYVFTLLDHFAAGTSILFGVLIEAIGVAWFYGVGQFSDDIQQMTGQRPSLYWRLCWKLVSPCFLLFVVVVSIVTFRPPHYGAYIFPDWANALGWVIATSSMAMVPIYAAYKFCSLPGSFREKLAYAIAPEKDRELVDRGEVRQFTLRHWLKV

[3] = molecular target: DAT (sodium-dependent dopamine transporter) (Homo sapiens, UniProt Q01959); test: Inhibition of DAT (unknown origin) at 10 uM relative to control
Sequence of DAT (sodium-dependent dopamine transporter) (Q01959 whole entry): as above
Outline: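 Primary radioligand-binding screen by the NIMH Psychoactive Drug Screening Program. Each compound was tested at a final concentration of 10 μM in triplicate or quadruplicate, and % inhibition was recorded. Data are mean ± SEM of four independent experiments. Compounds reaching at least 50% antagonist activity went on to secondary dose-response assays.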

[4] = Metabolic stability in Sprague-Dawley rat liver microsomes assessed as parent compound remaining in presence of NADPH measured up to 60 mins by LC-MS/MS analysis; assay type: ADME, Microsome; conditions: 1 h
Outline: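 Pooled male Sprague-Dawley rat liver microsomes (6.2% mixture in potassium phosphate buffer) were used with an NADPH regenerating system. Compound, diluted to 5 μM before mixing, was prewarmed 10 min at 37 °C, then incubated with microsomes at 37 °C with shaking. Samples taken at 0, 5, 15, 30 and 60 min were quenched in ice-cold acetonitrile and centrifuged. Analysis was by LC-MS/MS, giving % remaining versus T0 from peak area ratios. Three independent experiments in triplicate.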

[5] = molecular target: Fibroblast growth factor receptor 1 (Homo sapiens) (UniProt P11362); test: Inhibition of FGFR1 phosphorylation in human […] cells at 3 to 6 uM incubated for 48 hrs in presence of bFGF by immunoblotting analysis; assay type: cell-based; conditions: MDA-MB-231, dose 3-6 µM
Sequence of Fibroblast growth factor receptor 1 (Homo sapiens) (P11362 22-822 limits assumed): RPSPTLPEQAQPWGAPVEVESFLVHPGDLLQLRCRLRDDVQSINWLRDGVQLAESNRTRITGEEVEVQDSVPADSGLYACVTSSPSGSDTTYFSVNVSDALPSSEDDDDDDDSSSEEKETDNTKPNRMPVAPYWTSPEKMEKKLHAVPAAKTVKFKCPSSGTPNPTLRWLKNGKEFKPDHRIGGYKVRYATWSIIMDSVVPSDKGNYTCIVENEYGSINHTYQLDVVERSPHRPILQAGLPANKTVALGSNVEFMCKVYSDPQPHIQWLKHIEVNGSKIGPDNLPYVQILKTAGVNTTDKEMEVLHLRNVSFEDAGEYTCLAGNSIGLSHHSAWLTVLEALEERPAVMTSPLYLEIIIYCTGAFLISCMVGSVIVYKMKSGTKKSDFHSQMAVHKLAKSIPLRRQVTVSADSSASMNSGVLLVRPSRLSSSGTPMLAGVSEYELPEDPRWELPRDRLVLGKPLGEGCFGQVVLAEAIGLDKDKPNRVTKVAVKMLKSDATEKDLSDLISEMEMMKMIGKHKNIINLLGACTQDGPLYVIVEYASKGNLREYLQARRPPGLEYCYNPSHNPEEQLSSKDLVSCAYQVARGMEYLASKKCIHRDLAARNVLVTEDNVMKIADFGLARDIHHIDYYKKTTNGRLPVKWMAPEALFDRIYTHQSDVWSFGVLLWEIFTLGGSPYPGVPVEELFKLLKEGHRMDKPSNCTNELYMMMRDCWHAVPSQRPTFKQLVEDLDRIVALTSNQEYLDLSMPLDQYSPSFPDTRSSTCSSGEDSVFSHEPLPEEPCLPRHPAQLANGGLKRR
Outline: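 MDA-MB-231 cells treated 48 h with or without bFGF, lysed in RIPA buffer with protease and phosphatase inhibitors. Equal protein loads were run on SDS-PAGE and transferred to PVDF. Blots were probed with anti-pFGFR1 (1:1000), using β-tubulin (1:2000) as loading control. Bands were detected by HRP chemiluminescence and quantified by densitometry; n = 3.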

MDA-MB-231 [6] = test: Induction of apoptosis in human MDA-MB-231 cells at 1 uM incubated for 48 hrs; assay type: functional, cell-based
MDA-MB-231 [7] = test: Effect on cell cycle in human MDA-MB-231 cells at 0 to 5 uM; assay type: functional, cell-based; conditions: dose 0-5 µM
MDA-MB-231 [8] = test: Induction of apoptosis in human MDA-MB-231 cells assessed as fold increase in apoptotic index at 5 uM relative to control; assay type: functional
MDA-MB-231 [9] = test: Induction of apoptosis in human MDA-MB-231 cells assessed as caspase-3 cleavage; assay type: functional, cell-based
Outline: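 MDA-MB-231 cells treated 48 h, lysed on ice in RIPA buffer with protease and phosphatase inhibitors, then centrifuged. Equal protein loads were run on SDS-PAGE and transferred to PVDF. Blots were probed for cleaved caspase-3 and total caspase-3 (1:1000), with β-tubulin (1:2000) as loading control. Detection used HRP chemiluminescence with goat anti-rabbit secondary, and bands were quantified by densitometry.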

MDA-MB-231 [10] = test: Induction of apoptosis in human MDA-MB-231 cells incubated for 48 hrs; assay type: functional, cell-based

Row | SMILES | IC50 (MDA-MB-231 [1]) [µM] | inhibition at 10 µM [3] [%] | also measured
1 | CC(=O)Nc1ccc(C(CCCCNC(=O)Nc2ccc(Cl)c(C(F)(F)F)c2)c2ccc(NC(C)=O)cc2)cc1 | > 20 |  | 
2 | O=C(NCCCCC(c1ccc([N+](=O)[O-])cc1)c1ccc([N+](=O)[O-])cc1)Nc1ccc(Cl)c(C(F)(F)F)c1 | 1.23 |  | 
3 | O=C(NCCCCC(c1ccc(F)cc1)c1ccc(F)cc1)Nc1ccc(C(=O)O)c(C(F)(F)F)c1 | > 20 |  | 
4 | O=C(NCCCCN(c1ccc(F)cc1)c1ccc(F)cc1)Nc1ccc(Cl)c(C(F)(F)F)c1 | 5.04 | 85 | Ki [2]: 0.043 µM
5 | Cc1ccc(C(CCCCNC(=O)Nc2ccc(Cl)c(C(F)(F)F)c2)c2ccc(C)cc2)cc1 | 2.51 | 38 | 
6 | O=C(NCCCCC(c1ccc(F)cc1)c1ccc(F)cc1)Nc1ccc(I)cc1 | 11.8 | 24 | 
7 | Cc1cc(Cl)ccc1NC(=O)NCCCCC(c1ccc(F)cc1)c1ccc(F)cc1 | > 20 | 58 | Ki [2]: 0.118 µM
8 | O=C(NCCCCC(c1ccc(F)cc1)c1ccc(F)cc1)Nc1cccc(C(F)(F)F)c1 | 3.38 |  | 
9 | CC(=O)Nc1cc(NC(=O)NCCCCC(c2ccc(F)cc2)c2ccc(F)cc2)ccc1Cl | 9.12 | 76 | Ki [2]: 0.609 µM
10 | Cc1cccc(NC(=O)NCCCCC(c2ccc(F)cc2)c2ccc(F)cc2)c1 | > 20 |  | 
11 | O=C(NCCCCC(c1ccc(F)cc1)c1ccc(F)cc1)c1ccc(Cl)c(C(F)(F)F)c1 | 11.7 | 51 | Ki [2]: 0.603 µM
12 | O=C(NCCCC(c1ccc(F)cc1)c1ccc(F)cc1)Nc1ccc(Cl)c(C(F)(F)F)c1 | 3.5 | 86 | Ki [2]: 0.141 µM
13 | COc1ccc(C(CCCCNC(=O)Nc2ccc(Cl)c(C(F)(F)F)c2)c2ccc(OC)cc2)cc1 | 3.3 | 75 | Ki [2]: 0.04 µM
14 | COc1ccc(C(CCCCNC(=O)Nc2ccc(Cl)c([N+](=O)[O-])c2)c2ccc(OC)cc2)cc1 | 3.99 | 64 | Ki [2]: 0.144 µM
15 | O=C(NCCCCCC(c1ccc(F)cc1)c1ccc(F)cc1)Nc1ccc(Cl)c(C(F)(F)F)c1 | 2.57 | 77 | Ki [2]: 0.399 µM
16 | O=C(Nc1ccc(Cl)c(C(F)(F)F)c1)N1CCC(=C(c2ccc(F)cc2)c2ccc(F)cc2)CC1 | 5.65 |  | 
17 | O=C(NCCCCC(c1ccc(OC(F)(F)F)cc1)c1ccc(OC(F)(F)F)cc1)Nc1ccc(Cl)c(C(F)(F)F)c1 | 1.69 |  | 
18 | O=C(NCCCCC(c1ccc(F)cc1)c1ccc(F)cc1)Nc1cccc(Cl)c1 | 5.07 |  | 
19 | O=C(NCCCCC(c1ccccc1)c1ccccc1)Nc1ccc(Cl)c(C(F)(F)F)c1 | 5.72 |  | 
20 | O=C(Nc1ccc(Cl)c(C(F)(F)F)c1)OCCCCC(c1ccc(F)cc1)c1ccc(F)cc1 | 4.58 | 49 | 
21 | Nc1ccc(NC(=O)NCCCCC(c2ccc(F)cc2)c2ccc(F)cc2)cc1 | > 20 |  | 
22 | O=C(CCCCC(c1ccc(F)cc1)c1ccc(F)cc1)Nc1ccc(Cl)c(C(F)(F)F)c1 | 11.4 | 33 | 
23 | Fc1ccc(C(CCCCOC2COC(c3ccccc3)OC2)c2ccc(F)cc2)cc1 (configuration not stated) | > 20 |  | 
24 | O=C(NCCCCC(c1ccc(F)cc1)c1ccc(F)cc1)Nc1ccc(Cl)c(C(F)(F)F)c1 | 3.15 | 90 | Ki [2]: 0.0065 µM; Stabilty [4]: Stable
25 | Fc1ccc(C(CCCCN(c2ccc(F)cc2)c2ccc(F)cc2)c2ccc(F)cc2)cc1 | > 20 |  | 
26 | O=C(NCCCCC(c1ccc(F)cc1)c1ccc(F)cc1)Nc1ccc(C(F)(F)F)cc1 | 2.78 |  | 
27 | O=C(OCCCC(c1ccc(F)cc1)c1ccc(F)cc1)c1cc(Cl)c(OCc2ccccc2)c(Cl)c1 | > 20 |  | 

Row | SMILES | IC50 (MDA-MB-231 [1]) [µM] | inhibition at 10 µM [3] [%] | also measured
28 | O=C(NCCCCN(c1ccc(F)cc1)c1ccc(F)cc1)Nc1ccc(Br)cc1I | > 20 |  | 
29 | Cc1ccc(C(CCCCNC(=O)Nc2ccc(Cl)cc2)c2ccc(C)cc2)cc1 | 17.9 | 59 | Ki [2]: 0.535 µM
30 | O=C(NCCCCC(c1ccc(F)cc1)c1ccc(F)cc1)Nc1ccc(Br)cc1I | > 20 |  | 
31 | O=C(NCCCCC(c1ccc(F)cc1)c1ccc(F)cc1)Nc1ccc([N+](=O)[O-])cc1 | 6.47 |  | 
32 | Fc1ccc(C(CCCCOCc2ccc(Oc3ccc(Cl)cc3)cc2)c2ccc(F)cc2)cc1 | > 20 |  | 
33 | CC(=O)Nc1ccc(NC(=O)NCCCCC(c2ccc(F)cc2)c2ccc(F)cc2)cc1 | > 20 |  | 
34 | Cc1ccc(NC(=O)NCCCCC(c2ccc(F)cc2)c2ccc(F)cc2)cc1 | > 20 |  | 
35 | O=C(NCCCCC(c1ccc(F)cc1)c1ccc(F)cc1)Nc1ccc([N+](=O)[O-])c(Cl)c1 | 3.47 |  | 
36 | CN(CCCCC(c1ccc(F)cc1)c1ccc(F)cc1)C(=O)N(C)c1ccc(Cl)c(C(F)(F)F)c1 | > 20 | 26 | 
37 | O=C(Nc1ccc(Cl)c(C(F)(F)F)c1)N1CCC(CC(c2ccc(F)cc2)c2ccc(F)cc2)CC1 | 4.84 | 24 | 
38 | OC1(c2ccc(Cl)c(C(F)(F)F)c2)CCN(CCCC(c2ccc(F)cc2)c2ccc(F)cc2)CC1 [PENFLURIDOL] | 2.3 |  | 
39 | Nc1ccc(C(CCCCNC(=O)Nc2ccc(Cl)c(C(F)(F)F)c2)c2ccc(N)cc2)cc1 | 12.2 |  | 
40 | Nc1cc(NC(=O)NCCCCC(c2ccc(F)cc2)c2ccc(F)cc2)ccc1Cl | 9.24 |  | 
41 | O=C(NCCCCN(c1ccc(F)cc1)c1ccc(F)cc1)Nc1ccc(Cl)cc1 | > 20 | 68 | Ki [2]: 0.405 µM
42 | O=C(NCCCCC(c1ccc(F)cc1)c1ccc(F)cc1)Nc1ccc([N+](=O)[O-])c(C(F)(F)F)c1 | 4.55 |  | inhibition [5]: Active; Activity (MDA-MB-231 [6]): Active; Activity (MDA-MB-231 [7]): inactive; fold change (FC) (MDA-MB-231 [8]): 10.6; Activity (MDA-MB-231 [9]): Active; Activity (MDA-MB-231 [10]): Dose-dependent effect; Stabilty [4]: Stable
43 | O=C(NCCCCC(c1ccc(F)cc1)c1ccc(F)cc1)Nc1cccc([N+](=O)[O-])c1 | 3.79 |  | 
44 | O=C(NCCCCCc1ccc(F)cc1)Nc1ccc(Cl)c(C(F)(F)F)c1 | 5.44 |  | 
45 | O=C(NCCCCN(c1ccc(F)cc1)c1ccc(F)cc1)Nc1ccc(I)cc1 | > 20 |  | 
46 | Fc1ccc(C(CCCCNC(=S)Nc2ccc(Cl)c(C(F)(F)F)c2)c2ccc(F)cc2)cc1 | 3.66 |  | 
47 | Cc1ccc(NC(=O)NCCCCN(c2ccc(F)cc2)c2ccc(F)cc2)cc1C | > 20 |  | 
48 | O=C(Nc1ccc(Cl)c(C(F)(F)F)c1)N1CCC(C(c2ccc(F)cc2)c2ccc(F)cc2)CC1 | 11.4 | 52 | Ki [2]: 1.59 µM
49 | CN(CCCCC(c1ccc(F)cc1)c1ccc(F)cc1)C(=O)Nc1ccc(Cl)c(C(F)(F)F)c1 | 6.02 | 73 | Ki [2]: 0.998 µM
50 | O=S(=O)(c1ccc(Cl)c(C(F)(F)F)c1)N1CCN(CCCCC(c2ccc(F)cc2)c2ccc(F)cc2)CC1 | > 20 |  | 
51 | Cc1ccc(NC(=O)NCCCCC(c2ccc(F)cc2)c2ccc(F)cc2)cc1C | > 20 | 79 | Ki [2]: 0.08 µM
52 | O=C(NCCCCC(c1ccc(F)cc1)c1ccc(F)cc1)Nc1ccc(Cl)c([N+](=O)[O-])c1 | 4.06 |  | 
53 | O=C(NCCCCC(c1ccc(F)cc1)c1ccc(F)cc1)Nc1ccc(Cl)cc1C(F)(F)F | > 20 | 20 | 
54 | COC(=O)c1ccc(NC(=O)NCCCCC(c2ccc(F)cc2)c2ccc(F)cc2)cc1C(F)(F)F | 4.43 |  | 
